From ChEMBL document CHEMBL4014350, “Alkoxyurea-Based Histone Deacetylase Inhibitors Increase Cisplatin Potency in Chemoresistant Cancer Cell Lines” (J Med Chem, 2017)

Columns and labels:
CAL-27 [1] = assay: Potentiation of 5 uM cisplatin-induced cytotoxicity against human CAL27 cells assessed as decrease in cell viability by measuring combination index at 2000 uM preincubated for 48 hrs followed by cisplatin treatment measured after 72 hrs by MTT assay; assay type: functional; conditions: in the assay text read “at 2000 nM” for “at 2000 uM”
How it was run: (§1)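 HDAC inhibitor was added 48 h before cisplatin, then cells were exposed to cisplatin for 72 h and viability was read by MTT assay. Combination index was computed by the Chou–Talalay method: CI > 1 is antagonism, CI = 1 additive, CI < 0.9 synergism. Points with fraction affected below 0.20 were flagged.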

CAL-27 [2] = assay: Potentiation of 1 uM cisplatin-induced cytotoxicity against human CAL27 cells assessed as decrease in cell viability by measuring combination index at 2000 uM preincubated for 48 hrs followed by cisplatin treatment measured after 72 hrs by MTT assay; assay type: functional; conditions: in the assay text read “at 2000 nM” for “at 2000 uM”
How it was run: (§2)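 Cal27 and cisplatin-resistant Cal27CisR cells were preincubated with the HDAC inhibitor for 48 h, then given cisplatin in combination. Viability was read by MTT after 72 h. The combination index was computed by the Chou–Talalay method: CI > 1 is antagonism, CI = 1 is additive, and CI < 0.9 is synergism. Points with fraction affected below 0.20 were flagged.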

[3] = biological target: T1, Histone deacetylase 1/6 (Homo sapiens) (UniProt Q13547+Q9UBN7); assay: Inhibition of HDAC1/HDAC6 in human Cal27CisR cells assessed as potentiation of 10 uM cisplatin-induced cytotoxicity by measuring combination index at 2000 nM preincubated for 48 hrs followed by cisplatin treatment measured after 72 hrs by MTT assay
[4] = biological target: T1, Histone deacetylase 1/6 (Homo sapiens); assay: Inhibition of HDAC1/HDAC6 in human Cal27CisR cells assessed as potentiation of 3.16 uM cisplatin-induced cytotoxicity by measuring combination index at 1000 nM preincubated for 48 hrs followed by cisplatin treatment measured after 72 hrs by MTT assay
CAL-27 [5] = assay: Potentiation of 0.316 uM cisplatin-induced cytotoxicity against human CAL27 cells assessed as decrease in cell viability by measuring combination index at 700 nM preincubated for 48 hrs followed by cisplatin treatment measured after 72 hrs by MTT assay
CAL-27 [6] = assay: Potentiation of 5 uM cisplatin-induced cytotoxicity against human CAL27 cells assessed as decrease in cell viability by measuring combination index at 900 uM preincubated for 48 hrs followed by cisplatin treatment measured after 72 hrs by MTT assay; assay type: functional; conditions: in the assay text read “at 900 nM” for “at 900 uM”; how it was run: as §1
CAL-27 [7] = assay: Potentiation of 0.316 uM cisplatin-induced cytotoxicity against human CAL27 cells assessed as decrease in cell viability by measuring combination index at 900 uM preincubated for 48 hrs followed by cisplatin treatment measured after 72 hrs by MTT assay; assay type: functional; conditions: in the assay text read “at 900 nM” for “at 900 uM”; how it was run: as §2
[8] = biological target: T1, Histone deacetylase 1/6 (Homo sapiens); assay: Inhibition of HDAC1/HDAC6 in human Cal27CisR cells assessed as potentiation of 20 uM cisplatin-induced cytotoxicity by measuring combination index at 2000 nM preincubated for 48 hrs followed by cisplatin treatment measured after 72 hrs by MTT assay
[9] = biological target: T1, Histone deacetylase 1/6 (Homo sapiens); assay: Inhibition of HDAC1/HDAC6 in human Cal27CisR cells assessed as potentiation of 10 uM cisplatin-induced cytotoxicity by measuring combination index at 1500 nM preincubated for 48 hrs followed by cisplatin treatment measured after 72 hrs by MTT assay
[10] = biological target: T1, Histone deacetylase 1/6 (Homo sapiens); assay: Inhibition of HDAC1/HDAC6 in human Cal27CisR cells assessed as potentiation of 5 uM cisplatin-induced cytotoxicity by measuring combination index at 1500 uM preincubated for 48 hrs followed by cisplatin treatment measured after 72 hrs by MTT assay; assay type: cell-based; how it was run: as §2
[11] = biological target: T1, Histone deacetylase 1/6 (Homo sapiens); assay: Inhibition of HDAC1/HDAC6 in human Cal27CisR cells assessed as potentiation of 3.16 uM cisplatin-induced cytotoxicity by measuring combination index at 300 uM preincubated for 48 hrs followed by cisplatin treatment measured after 72 hrs by MTT assay; assay type: cell-based
How it was run: (§3)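 Cal27CisR cells preincubated 48 h with the HDAC inhibitor, then exposed to cisplatin for 72 h. Viability read by MTT. Combination index calculated by the Chou–Talalay method: CI > 1 antagonism, CI = 1 additive, CI < 0.9 synergism. Points with fraction affected below 0.20 are flagged. Values are the mean of three experiments.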

CAL-27 [12] = assay: Potentiation of 1 uM cisplatin-induced cytotoxicity against human CAL27 cells assessed as decrease in cell viability by measuring combination index at 100 uM preincubated for 48 hrs followed by cisplatin treatment measured after 72 hrs by MTT assay; assay type: functional; conditions: in the assay text read “at 100 nM” for “at 100 uM”; how it was run: as §2
CAL-27 [13] = assay: Potentiation of 0.316 uM cisplatin-induced cytotoxicity against human CAL27 cells assessed as decrease in cell viability by measuring combination index at 100 uM preincubated for 48 hrs followed by cisplatin treatment measured after 72 hrs by MTT assay; assay type: functional; conditions: in the assay text read “at 100 nM” for “at 100 uM”; how it was run: as §2
CAL-27 [14] = assay: Potentiation of 0.5 uM cisplatin-induced cytotoxicity against human CAL27 cells assessed as decrease in cell viability by measuring combination index at 200 uM preincubated for 48 hrs followed by cisplatin treatment measured after 72 hrs by MTT assay; assay type: functional; how it was run: as §2
CAL-27 [15] = assay: Potentiation of 1 uM cisplatin-induced cytotoxicity against human CAL27 cells assessed as decrease in cell viability by measuring combination index at 400 uM preincubated for 48 hrs followed by cisplatin treatment measured after 72 hrs by MTT assay; assay type: functional; how it was run: as §1
[16] = biological target: T1, Histone deacetylase 1/6 (Homo sapiens); assay: Inhibition of HDAC1/HDAC6 in human Cal27CisR cells assessed as potentiation of 3.16 uM cisplatin-induced cytotoxicity by measuring combination index at 100 uM preincubated for 48 hrs followed by cisplatin treatment measured after 72 hrs by MTT assay; assay type: cell-based; how it was run: as §3
CAL-27 [17] = assay: Potentiation of 0.316 uM cisplatin-induced cytotoxicity against human CAL27 cells assessed as decrease in cell viability by measuring combination index at 300 uM preincubated for 48 hrs followed by cisplatin treatment measured after 72 hrs by MTT assay; assay type: functional; conditions: in the assay text read “at 300 nM” for “at 300 uM”; how it was run: as §2
[18] = biological target: T1, Histone deacetylase 1/6 (Homo sapiens); assay: Inhibition of HDAC1/HDAC6 in human Cal27CisR cells assessed as potentiation of cisplatin-induced cytotoxicity by measuring fold reduction in cisplatin IC50 at 0.5 uM preincubated for 48 hrs followed by cisplatin treatment measured after 72 hrs by MTT assay relative to cisplatin alone; assay type: cell-based
How it was run: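 Cal27CisR cells were pretreated 48 h with 0.5 μM inhibitor, then exposed to increasing cisplatin concentrations for 72 h, with IC50 by MTT. The shift factor is the IC50 of cisplatin alone divided by the IC50 of the combination. Data are mean ± SEM of pooled independent experiments (at least three), each in triplicate, and significance was tested by t test (p < 0.05).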

T1 sequence (Q13547 whole entry, looked up): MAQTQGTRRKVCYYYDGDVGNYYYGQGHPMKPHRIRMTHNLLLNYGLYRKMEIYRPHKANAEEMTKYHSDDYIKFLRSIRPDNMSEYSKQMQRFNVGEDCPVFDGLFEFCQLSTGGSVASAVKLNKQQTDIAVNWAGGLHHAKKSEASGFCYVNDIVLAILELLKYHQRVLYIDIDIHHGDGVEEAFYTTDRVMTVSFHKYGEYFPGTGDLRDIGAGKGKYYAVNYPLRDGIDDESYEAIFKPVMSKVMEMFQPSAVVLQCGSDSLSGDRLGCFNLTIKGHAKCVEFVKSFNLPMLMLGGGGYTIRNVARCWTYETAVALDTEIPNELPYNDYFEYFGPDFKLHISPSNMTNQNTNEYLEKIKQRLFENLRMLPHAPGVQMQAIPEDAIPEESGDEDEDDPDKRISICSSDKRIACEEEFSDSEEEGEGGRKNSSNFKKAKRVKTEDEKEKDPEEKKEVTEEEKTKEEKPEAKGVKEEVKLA
T1 sequence (Q9UBN7 whole entry, looked up): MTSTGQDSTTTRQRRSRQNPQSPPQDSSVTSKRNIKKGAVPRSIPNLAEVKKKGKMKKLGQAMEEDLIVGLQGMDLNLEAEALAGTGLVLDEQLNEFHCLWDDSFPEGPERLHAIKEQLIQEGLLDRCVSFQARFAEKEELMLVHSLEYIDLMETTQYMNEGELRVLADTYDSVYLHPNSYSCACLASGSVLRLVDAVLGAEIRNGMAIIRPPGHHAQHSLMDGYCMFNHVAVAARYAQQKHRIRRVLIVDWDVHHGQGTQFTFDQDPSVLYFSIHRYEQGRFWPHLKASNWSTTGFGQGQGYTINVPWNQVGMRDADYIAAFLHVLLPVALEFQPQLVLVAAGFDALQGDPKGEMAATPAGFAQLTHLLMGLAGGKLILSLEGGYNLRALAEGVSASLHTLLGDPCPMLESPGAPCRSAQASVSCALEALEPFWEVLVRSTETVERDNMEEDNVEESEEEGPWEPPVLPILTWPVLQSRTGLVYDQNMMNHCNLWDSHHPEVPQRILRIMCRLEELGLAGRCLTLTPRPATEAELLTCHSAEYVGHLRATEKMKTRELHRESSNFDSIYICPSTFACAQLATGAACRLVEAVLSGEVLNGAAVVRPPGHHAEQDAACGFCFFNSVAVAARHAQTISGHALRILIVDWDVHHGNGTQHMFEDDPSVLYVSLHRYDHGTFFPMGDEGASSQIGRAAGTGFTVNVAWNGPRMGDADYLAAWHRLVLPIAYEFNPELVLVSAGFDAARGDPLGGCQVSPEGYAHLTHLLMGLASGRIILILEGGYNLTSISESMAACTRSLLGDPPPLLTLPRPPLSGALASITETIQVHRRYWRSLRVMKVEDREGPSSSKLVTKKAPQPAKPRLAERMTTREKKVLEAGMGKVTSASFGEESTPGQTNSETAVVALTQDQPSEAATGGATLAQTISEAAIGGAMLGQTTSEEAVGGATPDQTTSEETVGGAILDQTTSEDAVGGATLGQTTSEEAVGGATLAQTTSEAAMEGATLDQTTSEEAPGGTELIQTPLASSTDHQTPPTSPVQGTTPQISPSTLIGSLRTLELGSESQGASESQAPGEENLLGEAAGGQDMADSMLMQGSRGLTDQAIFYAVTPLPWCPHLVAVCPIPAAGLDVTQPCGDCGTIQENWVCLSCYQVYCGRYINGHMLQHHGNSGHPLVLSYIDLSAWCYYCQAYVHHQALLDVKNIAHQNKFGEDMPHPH

Row | Compound | CI (CAL-27 [1]) | CI (CAL-27 [2]) | CI [3] | CI [4] | CI (CAL-27 [5]) | CI (CAL-27 [6]) | CI (CAL-27 [7]) | CI [8] | CI [9] | CI [10] | CI [11] | CI (CAL-27 [12]) | CI (CAL-27 [13]) | CI (CAL-27 [14]) | CI (CAL-27 [15]) | CI [16] | CI (CAL-27 [17]) | fold change (FC) [18]
1 | COc1cc(NC(=O)NOCCCCCC(=O)NO)c2ncccc2c1 | 0.66 | 0.75 | 0.65 | 0.63 | <0.2 | 0.37 | 0.77 | 0.68 | 0.51 | 0.47 | – | – | – | – | – | – | – | –
2 | COc1cc(NC(=O)NOCCCCCC(=O)NO)c2nccc(C)c2c1 | – | – | – | – | – | – | – | – | – | – | < 0.2 | <0.2 | <0.2 | <0.2 | 0.39 | < 0.2 | <0.2 | 8.2
3 | COc1cc(NC(=O)NOCCCCCC(=O)NO)c2nc(OC)cc(C)c2c1 | – | – | – | – | – | – | – | – | – | – | 0.46 | <0.2 | <0.2 | 0.96 | 0.51 | 0.89 | <0.2 | 11.2
